Experimental data reported in ChEMBL document CHEMBL1126205, “Novel spirosuccinimides with incorporated isoindolone and benzisothiazole 1,1-dioxide moieties as aldose reductase inhibitors and antihyperglycemic agents” (1992).
The source made the active and inactive calls. No cut-off for these calls is given here.

Legend:
Mus musculus = test: Antihyperglycemic activity measured as percent decrease in mice plasma glucose at 100 mg/Kg/day; assay type: functional
Method in brief: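 Male db/db (C57BL/KsJ) mice, 4–6 per group, dosed at 100 mg/kg per day. Plasma glucose of the drug-treated group is expressed as percent decrease relative to a vehicle-treated control group. Values are mean ± SE, with p < 0.05 marked.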

[1] = molecular target: Aldo-keto reductase family 1 member B1 (Bos taurus) (UniProt P16116); test: In vitro aldose reductase inhibitory activity measured by NADPH-dependent inhibition of glyceraldehyde reduction in a partially purified bovine lens preparation at 10E-6 M
Method in brief: (§1)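 Aldose reductase partially purified from bovine lens. Inhibition of NADPH-dependent glyceraldehyde reduction is measured at the single stated concentration and reported as percent inhibition, the mean of two determinations.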

Rattus norvegicus [2] = test: In vivo galactitol inhibitory activity measured by its ability to inhibit galactitol accumulation in diaphragm at 3 mg/Kg/day; NS=Not significant (% Inhibition); assay type: functional, organism-based
Method in brief: (§2)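 Rats (n = 6) fed 20% galactose for 4 days, with compound given in the diet at the stated mg/kg per day. Galactitol accumulation in lens, sciatic nerve or diaphragm is scored as percent inhibition versus the non-treated group, as means of 3–8 drug-treated tissue samples. Dunnett's multiple comparison test applies; NS means p > 0.05.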

Rattus norvegicus [3] = test: In vivo galactitol inhibitory activity measured by its ability to inhibit galactitol accumulation in lens at 3 mg/Kg/day; NS=Not significant (% Inhibition); assay type: functional, organism-based; settings: Lens of camera-type eye; method in brief: as §2
Rattus norvegicus [4] = test: In vivo galactitol inhibitory activity measured by its ability to inhibit galactitol accumulation in sciatic nerve at 3 mg/Kg/day; NS=Not significant (% Inhibition); assay type: functional, organism-based
Method in brief: (§3)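 Rats (n = 6) fed 20% galactose for 4 days, with compound given in the diet at the stated daily dose. Galactitol accumulation was measured in lens, sciatic nerve and diaphragm, and % inhibition was taken versus the nontreated group. Means are from three to eight drug-treated tissue samples. Dunnett's multiple comparison test was applied, with p > 0.05 reported as not significant.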

Rattus norvegicus [5] = test: In vivo galactitol inhibitory activity measured by its ability to inhibit galactitol accumulation in lens at 6 mg/Kg/day; assay type: functional, Lens of camera-type eye; method in brief: as §2
Rattus norvegicus [6] = test: In vivo galactitol inhibitory activity measured by its ability to inhibit galactitol accumulation in diaphragm at 6 mg/Kg/day; assay type: functional; method in brief: as §2
Rattus norvegicus [7] = test: In vivo galactitol inhibitory activity measured by its ability to inhibit galactitol accumulation in sciatic nerve at 6 mg/Kg/day; assay type: functional; method in brief: as §3
[8] = molecular target: Aldo-keto reductase family 1 member B1 (Bos taurus) (UniProt P16116); test: NADPH-dependent inhibition of glyceraldehyde reduction by partially purified aldose reductase from bovine lens at 10e-5 M
Method in brief: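 Partially purified aldose reductase from bovine lens. Inhibition of NADPH-dependent glyceraldehyde reduction was measured at a single test concentration. Values are % inhibition of enzymatic activity, mean of two determinations.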

[9] = molecular target: Aldo-keto reductase family 1 member B1 (Bos taurus) (UniProt P16116); test: In vitro aldose reductase inhibitory activity measured by NADPH-dependent inhibition of glyceraldehyde reduction in a partially purified bovine lens preparation at 10E-7 M; method in brief: as §1
Rattus norvegicus [10] = test: In vivo galactitol inhibitory activity measured by its ability to inhibit galactitol accumulation in lens at 6 mg/Kg/day; NS=Not significant (% Inhibition); assay type: functional, organism-based; settings: Lens of camera-type eye; method in brief: as §2
Rattus norvegicus [11] = test: In vivo galactitol inhibitory activity measured by its ability to inhibit galactitol accumulation in lens at 10 mg/Kg/day; NS=Not significant (% Inhibition); assay type: functional; settings: Lens of camera-type eye; method in brief: as §2
Rattus norvegicus [12] = test: In vivo galactitol inhibitory activity measured by its ability to inhibit galactitol accumulation in diaphragm at 10 mg/Kg/day; assay type: functional; method in brief: as §2
Rattus norvegicus [13] = test: In vivo galactitol inhibitory activity measured by its ability to inhibit galactitol accumulation in sciatic nerve at 6 mg/Kg/day; NS=Not significant (% Inhibition); assay type: functional, organism-based; method in brief: as §3
Rattus norvegicus [14] = test: In vivo galactitol inhibitory activity measured by its ability to inhibit galactitol accumulation in diaphragm at 6 mg/Kg/day; NS=Not significant (% Inhibition); assay type: functional, organism-based; method in brief: as §2
Rattus norvegicus [15] = test: In vivo galactitol inhibitory activity measured by its ability to inhibit galactitol accumulation in sciatic nerve at 10 mg/Kg/day; NS=Not significant (% Inhibition); assay type: functional, organism-based; method in brief: as §3

Row | Compound | Decrease (Mus musculus) [%] | inhibition [1] [%] | further results
1 | O=C1CC2(C(=O)N1)c1ccccc1C(=O)N2Cc1ccccc1 (centres undefined) | 22 | – | –
2 | O=C1CC2(C(=O)N1)c1ccccc1S(=O)(=O)N2Cc1ccccc1F (centres undefined) | <15 | – | –
3 | O=C1CC2(C(=O)N1)c1ccccc1C(=O)N2Cc1c(F)cccc1Cl (centres undefined) | <15 | – | –
4 | O=C1CC2(C(=O)N1)c1ccccc1S(=O)(=O)N2CCCCc1ccc(Cl)cc1 (centres undefined) | 20 | – | –
5 | Cc1oc(-c2ccccc2)nc1CCOc1ccc(CN2C3(CC(=O)NC3=O)c3ccccc3S2(=O)=O)cc1 (centres undefined) | <15 | – | –
6 | O=C1CC2(C(=O)N1)c1ccccc1S(=O)(=O)N2Cc1cccc(Br)c1 (centres undefined) | <15 | – | –
7 | O=C1CC2(C(=O)N1)c1ccccc1S(=O)(=O)N2Cc1c(F)c(F)c(F)c(F)c1F (centres undefined) | <15 | – | –
8 | CSc1ccc2c(c1)C(=O)N(C)C21CC(=O)NC1=O (centres undefined) | <15 | 60 | inhibition (Rattus norvegicus [2]): inactive; inhibition (Rattus norvegicus [3]): inactive; inhibition (Rattus norvegicus [4]): inactive
9 | CN1C(=O)c2ccc(Cl)cc2C12CC(=O)NC2=O (single isomer, unassigned; (+)) [listing 1 of 2 here] | – | – | Inhibition (Rattus norvegicus [5]): 21%; inhibition in vivo at 6 mg/kg/day (Rattus norvegicus [6]): 67%; inhibition in vivo at 6 mg/kg/day (Rattus norvegicus [7]): 58%
10 | O=C(O)CN1C2(CC(=O)NC2=O)c2ccccc2S1(=O)=O (centres undefined) | – | – | inhibition [8]: 0%
11 | O=C1CC2(C(=O)N1)c1ccccc1S(=O)(=O)N2Cc1ccccc1 (centres undefined) | <15 | 0 | inhibition [8]: 45%
12 | CN1C(=O)c2ccc(Cl)cc2C12CC(=O)NC2=O (single isomer, unassigned; (+)) [listing 2 of 2 here] | – | 82 | inhibition [9]: 39%
13 | O=C1CC2(C(=O)N1)c1ccccc1S(=O)(=O)N2Cc1ccc2ccccc2c1 (centres undefined) | <15 | 20 | inhibition [8]: 57%
14 | CCCCN1C2(CC(=O)NC2=O)c2ccccc2S1(=O)=O (centres undefined) | <15 | – | –
15 | O=C1CC2(C(=O)N1)c1ccccc1S(=O)(=O)N2Cc1ccc(C(F)(F)F)cc1 (centres undefined) | <15 | 0 | inhibition [8]: 34%
16 | CC(C)(C)c1ccc(CN2C(=O)c3ccccc3C23CC(=O)NC3=O)cc1 (centres undefined) | <15 | – | –
17 | O=C1CC2(C(=O)N1)c1ccccc1S(=O)(=O)N2Cc1ccc(Br)cc1 (centres undefined) | 37 | – | –
18 | CCCCCc1ccc(CN2C(=O)c3ccccc3C23CC(=O)NC3=O)cc1 (centres undefined) | <15 | – | –
19 | O=C1CC2(C(=O)N1)c1ccccc1S(=O)(=O)N2Cc1ccc(Cl)cc1Cl (centres undefined) | 19 | – | –
20 | CCCCN1C(=O)c2ccccc2C12CC(=O)NC2=O (centres undefined) | <15 | 0 | –
21 | COc1ccc2c(C(=S)N(C)CC(=O)O)cccc2c1C(F)(F)F [TOLRESTAT] | – | – | inhibition in vivo at 6 mg/kg/day (Rattus norvegicus [6]): 80%; inhibition (Rattus norvegicus [10]): inactive; inhibition in vivo at 6 mg/kg/day (Rattus norvegicus [7]): 53%
22 | CN1C(=O)c2ccc([N+](=O)[O-])cc2C12CC(=O)NC2=O (centres undefined) | <15 | 77 | inhibition (Rattus norvegicus [2]): inactive; inhibition [9]: 32%; inhibition (Rattus norvegicus [3]): inactive; inhibition (Rattus norvegicus [4]): inactive
23 | CSc1ccc(CN2C3(CC(=O)NC3=O)c3ccccc3S2(=O)=O)cc1 (centres undefined) | <15 | – | –
24 | O=C1CC2(C(=O)N1)c1ccccc1S(=O)(=O)N2Cc1ccc(Oc2ccccc2)cc1 (centres undefined) | <15 | 24 | inhibition [8]: 67%
25 | COC(=O)c1ccc2c(c1)C1(CC(=O)NC1=O)N(C)C2=O (centres undefined) | <15 | 49 | inhibition (Rattus norvegicus [11]): inactive; inhibition (Rattus norvegicus [10]): inactive; inhibition (Rattus norvegicus [2]): inactive; inhibition [9]: 14%; inhibition (Rattus norvegicus [3]): inactive; inhibition in vivo at 10 mg/kg/day (Rattus norvegicus [12]): 16%; inhibition (Rattus norvegicus [13]): inactive; inhibition (Rattus norvegicus [14]): inactive; inhibition (Rattus norvegicus [4]): inactive; inhibition (Rattus norvegicus [15]): inactive
